# Experiments:
# [1] = Reversal of multidrug resistance in human 2780AD cells assessed as [3H]vincristine accumulation at 0.1 ug/mL after 2 hrs relative to control; assay type: functional, A2780 ADR
# Summary of the method: (§1)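 Multidrug-resistant human ovarian cancer 2780AD cells were exposed to taxoids at 0.1, 1 or 10 µg/mL. Radiolabelled vincristine accumulated in the cells was measured as dpm/well, using means of triplicate determinations. Results are expressed as % of vincristine accumulated relative to the control experiment. They were also scored on a seven-level index according to the range of relative accumulation.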
# MKN-28 = assay: Growth inhibition of human MKN28 cells after 48 hrs by SRB assay; assay type: functional; conditions: MKN-28, 48 h
# [2] = Growth inhibition of human MKN1 cells after 48 hrs by SRB assay; assay type: functional; conditions: MKN-1, 48 h
# [3] = Reversal of multidrug resistance in human 2780AD cells assessed as [3H]vincristine accumulation at 10 ug/mL after 2 hrs relative to verapamil; assay type: functional, A2780 ADR
# A549 = assay: Growth inhibition of human A549 cells after 48 hrs by SRB assay; assay type: functional; conditions: A549, 48 h
# NCI-H226 = assay: Growth inhibition of human NCI-H226 cells after 48 hrs by SRB assay; assay type: functional; conditions: NCI-H226, 48 h
# OVCAR-8 = assay: Growth inhibition of human OVCAR8 cells after 48 hrs by SRB assay; assay type: functional; conditions: OVCAR-8, 48 h
# HCT-116 = assay: Growth inhibition of human HCT116 cells after 48 hrs by SRB assay; assay type: functional; conditions: HCT-116, 48 h
# HT-29 = assay: Growth inhibition of human HT-29 cells after 48 hrs by SRB assay; assay type: functional; conditions: HT-29, 48 h
# U-251 = assay: Growth inhibition of human U251 cells after 48 hrs by SRB assay; assay type: functional; conditions: U-251, 48 h
# [4] = Growth inhibition of human RXF631L cells after 48 hrs by SRB assay; assay type: functional; conditions: RXF 631, 48 h
# SF-539 = assay: Growth inhibition of human SF539 cells after 48 hrs by SRB assay; assay type: functional; conditions: SF-539, 48 h
# DMS-114 = assay: Growth inhibition of human DMS114 cells after 48 hrs by SRB assay; assay type: functional; conditions: DMS-114, 48 h
# DU-145 = assay: Growth inhibition of human DU145 cells after 48 hrs by SRB assay; assay type: functional; conditions: DU-145, 48 h
# HCT-15 = assay: Growth inhibition of human HCT15 cells after 48 hrs by SRB assay; assay type: functional; conditions: HCT-15, 48 h
# NCI-H460 = assay: Growth inhibition of human NCI-H460 cells after 48 hrs by SRB assay; assay type: functional; conditions: NCI-H460, 48 h
# MKN-7 = assay: Growth inhibition of human MKN7 cells after 48 hrs by SRB assay; assay type: functional; conditions: MKN-7, 48 h
# HCC 2998 = assay: Growth inhibition of human HCC2998 cells after 48 hrs by SRB assay; assay type: functional; conditions: HCC 2998, 48 h
# OVCAR-3 = assay: Growth inhibition of human OVCAR-3 cells after 48 hrs by SRB assay; assay type: functional; conditions: OVCAR-3, 48 h
# MCF7 = assay: Growth inhibition of human MCF7 cells after 48 hrs by SRB assay; assay type: functional; conditions: MCF7, 48 h
# [5] = Reversal of multidrug resistance in human 2780AD cells assessed as [3H]vincristine accumulation at 10 ug/mL after 2 hrs relative to control; assay type: functional, A2780 ADR; summary of the method: as §1
# [6] = read-out: LC50 (the source's name)
# [7] = read-out: pLC50 (the source's name) (converted)
smiles,measurement,setting,value
C=C1[C@@H](OC(C)=O)CC[C@]2(C)[C@@H]1C[C@@H]1C[C@H](OC(C)=O)C(C)=C([C@@H](O)[C@@H]2OC(=O)/C=C/c2ccccc2)C1(C)C,Activity,[1],162%
same,GI50,MKN-28; read-out: GI50,12 µM
same,CC50,MKN-28; [6],> 100 µM
same,TGI,MKN-28; read-out: TGI,100 µM
same,GI50,MKN-28; read-out: pGI50 (converted),11.7 µM
same,CC50,MKN-28; read-out: pLC50 (converted),> 100 µM
same,TGI,MKN-28; read-out: pTGI (converted),100 µM
same,GI50,[2]; read-out: GI50,93 µM
same,TGI,[2]; read-out: TGI,100 µM
same,GI50,[2]; read-out: pGI50 (converted),93.3 µM
same,TGI,[2]; read-out: pTGI (converted),100 µM
same,Activity,[3],122%
same,GI50,A549; read-out: GI50,9.6 µM
same,CC50,A549; [6],100 µM
same,TGI,A549; read-out: TGI,100 µM
same,GI50,A549; read-out: pGI50 (converted),9.55 µM
same,CC50,A549; [7],100 µM
same,TGI,A549; read-out: pTGI (converted),100 µM
same,GI50,NCI-H226; read-out: GI50,21 µM
same,CC50,NCI-H226; [6],100 µM
same,TGI,NCI-H226; read-out: TGI,100 µM
same,GI50,NCI-H226; read-out: pGI50 (converted),83.2 µM
same,CC50,NCI-H226; [7],100 µM
same,TGI,NCI-H226; read-out: pTGI (converted),100 µM
same,GI50,OVCAR-8; read-out: GI50,> 100 µM
same,TGI,OVCAR-8; read-out: TGI,100 µM
same,GI50,OVCAR-8; read-out: pGI50 (converted),> 100 µM
same,TGI,OVCAR-8; read-out: pTGI (converted),100 µM
same,GI50,HCT-116; read-out: GI50,5.6 µM
same,CC50,HCT-116; [6],100 µM
same,TGI,HCT-116; read-out: TGI,100 µM
same,GI50,HCT-116; read-out: pGI50 (converted),5.62 µM
same,CC50,HCT-116; [7],100 µM
same,TGI,HCT-116; read-out: pTGI (converted),100 µM
same,GI50,HT-29; read-out: GI50,43 µM
same,CC50,HT-29; [6],> 100 µM
same,TGI,HT-29; read-out: TGI,100 µM
same,GI50,HT-29; read-out: pGI50 (converted),41.7 µM
same,CC50,HT-29; read-out: pLC50 (converted),> 100 µM
same,TGI,HT-29; read-out: pTGI (converted),100 µM
same,GI50,U-251; read-out: GI50,71 µM
same,CC50,U-251; [6],100 µM
same,TGI,U-251; read-out: TGI,100 µM
same,GI50,U-251; read-out: pGI50 (converted),70.8 µM
same,CC50,U-251; [7],100 µM
same,TGI,U-251; read-out: pTGI (converted),100 µM
same,GI50,[4]; read-out: GI50,> 100 µM
same,CC50,[4]; [6],100 µM
same,TGI,[4]; read-out: TGI,100 µM
same,GI50,[4]; read-out: pGI50 (converted),> 100 µM
same,CC50,[4]; [7],100 µM
same,TGI,[4]; read-out: pTGI (converted),100 µM
same,GI50,SF-539; read-out: GI50,> 100 µM
same,CC50,SF-539; [6],100 µM
same,TGI,SF-539; read-out: TGI,100 µM
same,GI50,SF-539; read-out: pGI50 (converted),> 100 µM
same,CC50,SF-539; [7],100 µM
same,TGI,SF-539; read-out: pTGI (converted),100 µM
same,GI50,DMS-114; read-out: GI50,7.8 µM
same,CC50,DMS-114; [6],100 µM
same,TGI,DMS-114; read-out: TGI,100 µM
same,GI50,DMS-114; read-out: pGI50 (converted),7.76 µM
same,CC50,DMS-114; [7],100 µM
same,TGI,DMS-114; read-out: pTGI (converted),100 µM
same,GI50,DU-145; read-out: GI50,> 100 µM
same,CC50,DU-145; [6],100 µM
same,TGI,DU-145; read-out: TGI,100 µM
same,GI50,DU-145; read-out: pGI50 (converted),> 100 µM
same,CC50,DU-145; [7],100 µM
same,TGI,DU-145; read-out: pTGI (converted),100 µM
same,GI50,HCT-15; read-out: GI50,29 µM
same,CC50,HCT-15; [6],> 100 µM
same,TGI,HCT-15; read-out: TGI,100 µM
same,GI50,HCT-15; read-out: pGI50 (converted),28.8 µM
same,CC50,HCT-15; read-out: pLC50 (converted),> 100 µM
same,TGI,HCT-15; read-out: pTGI (converted),100 µM
same,GI50,NCI-H460; read-out: GI50,44 µM
same,TGI,NCI-H460; read-out: TGI,100 µM
same,GI50,NCI-H460; read-out: pGI50 (converted),41.7 µM
same,TGI,NCI-H460; read-out: pTGI (converted),100 µM
same,GI50,MKN-7; read-out: GI50,5.1 µM
same,CC50,MKN-7; [6],100 µM
same,TGI,MKN-7; read-out: TGI,100 µM
same,GI50,MKN-7; read-out: pGI50 (converted),5.13 µM
same,CC50,MKN-7; [7],100 µM
same,TGI,MKN-7; read-out: pTGI (converted),100 µM
same,GI50,HCC 2998; read-out: GI50,26 µM
same,CC50,HCC 2998; [6],100 µM
same,TGI,HCC 2998; read-out: TGI,100 µM
same,GI50,HCC 2998; read-out: pGI50 (converted),26.3 µM
same,CC50,HCC 2998; [7],100 µM
same,TGI,HCC 2998; read-out: pTGI (converted),100 µM
same,GI50,OVCAR-3; read-out: GI50,5 µM
same,CC50,OVCAR-3; [6],> 100 µM
same,TGI,OVCAR-3; read-out: TGI,100 µM
same,GI50,OVCAR-3; read-out: pGI50 (converted),5.01 µM
same,CC50,OVCAR-3; read-out: pLC50 (converted),> 100 µM
same,TGI,OVCAR-3; read-out: pTGI (converted),100 µM
same,GI50,MCF7; read-out: GI50,9.3 µM
same,CC50,MCF7; [6],> 100 µM
same,TGI,MCF7; read-out: TGI,100 µM
same,GI50,MCF7; read-out: pGI50 (converted),9.33 µM
same,CC50,MCF7; read-out: pLC50 (converted),> 100 µM
same,TGI,MCF7; read-out: pTGI (converted),100 µM
same,Activity,[5],648%
